Measurements as given in ChEMBL document CHEMBL3259517, “Synthesis and evaluation of phosphorus containing, specific CDK9/CycT1 inhibitors” (J Med Chem, 2014).

Tests used:
CDK9/cyclin T1 = CDK9/cyclin T1 (Homo sapiens, UniProt P50750); experiment: Inhibition of CDK9/CycT1 (unknown origin) using TAMRA-Rbtide and ATP as substrate after 1 hr; type: protein-complex assay
[1] = system: Human immunodeficiency virus 1; experiment: Antiviral activity against HIV1 HTLV-3B infected in human MT4 cells assessed as inhibition of virus proliferation by measuring host cell viability at 1250 nM relative to control; type: functional
In short: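 HIV-1 HTLV-IIIB (3400 TCID50/mL per well; titre set by virus yield assay) infected MT4 cells, 2−3 × 10⁴/well in RPMI1640 with 10% FCS, penicillin and streptomycin, cultured as for the 7-day viability assay (37 °C, 5% CO2). Test compounds were at 1250 nM and AZT control at 25 nM. Read-out was MTT (4 h, DMSO, A540), given relative to infected untreated cells (100%).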

[2] = Cytotoxicity against human MT4 cells assessed as cell viability at 2500 nM after 7 days by MTT assay relative to control; type: cell-based; conditions: read-out: Activity
In short: (§1)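 MT4 cells (2−3 × 10⁴/well) in RPMI1640 with 10% FCS, penicillin and streptomycin, exposed to compound at 2500 or 1250 nM for 7 days at 37 °C, 5% CO2. MTT added for 4 h, supernatant removed, formazan dissolved in DMSO, absorbance read at 540 nm. Viability expressed relative to untreated cells (100%).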

[3] = Cytotoxicity against human MT4 cells assessed as cell viability at 1250 nM after 7 days by MTT assay relative to control; type: cell-based; conditions: read-out: Activity; in short: as §1
[4] = target: Cyclin-dependent kinase 2/cyclin E1 (Homo sapiens) (UniProt P24864+P24941); experiment: Inhibition of CDK2/CycE (unknown origin) using FAM labeled peptide as substrate at 10 uM by IMAP FAM FP assay; type: protein-complex assay
In short: (§2)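 Run by contract partners as an IMAP fluorescence polarization assay. […] Enzyme amount was set to give 50% substrate turnover. Compounds were added in DMSO, IMAP binding solution added after the kinase step, then FP read.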

[5] = target: Cyclin-dependent kinase 4/cyclin D1 (Homo sapiens) (UniProt P11802+P24385); experiment: Inhibition of CDK4/CycD1 (unknown origin) using FAM labeled peptide as substrate at 10 uM by IMAP FAM FP assay; type: protein-complex assay; in short: as §2

Chain of CDK9/cyclin T1 (O60563 whole entry): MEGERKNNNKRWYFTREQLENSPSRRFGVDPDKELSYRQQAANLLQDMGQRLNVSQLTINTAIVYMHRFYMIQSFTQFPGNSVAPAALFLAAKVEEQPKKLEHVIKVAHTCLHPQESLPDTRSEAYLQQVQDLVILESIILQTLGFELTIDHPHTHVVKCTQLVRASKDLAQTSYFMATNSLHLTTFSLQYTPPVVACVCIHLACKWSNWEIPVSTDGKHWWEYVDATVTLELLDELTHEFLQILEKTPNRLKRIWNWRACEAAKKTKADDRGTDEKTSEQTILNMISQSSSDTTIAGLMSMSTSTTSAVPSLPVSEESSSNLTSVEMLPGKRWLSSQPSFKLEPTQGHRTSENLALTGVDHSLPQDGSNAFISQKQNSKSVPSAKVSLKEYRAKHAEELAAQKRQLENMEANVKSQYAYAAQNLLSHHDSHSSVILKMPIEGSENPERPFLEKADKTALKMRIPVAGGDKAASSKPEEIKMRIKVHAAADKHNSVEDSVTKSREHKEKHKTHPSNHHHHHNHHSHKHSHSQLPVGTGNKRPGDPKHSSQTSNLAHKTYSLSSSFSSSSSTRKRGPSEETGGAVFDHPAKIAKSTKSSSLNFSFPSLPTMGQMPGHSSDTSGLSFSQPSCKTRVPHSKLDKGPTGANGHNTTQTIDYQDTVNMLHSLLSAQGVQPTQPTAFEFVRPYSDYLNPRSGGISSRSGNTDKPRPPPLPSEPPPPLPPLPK
Chain of CDK9/cyclin T1 (P50750 whole entry): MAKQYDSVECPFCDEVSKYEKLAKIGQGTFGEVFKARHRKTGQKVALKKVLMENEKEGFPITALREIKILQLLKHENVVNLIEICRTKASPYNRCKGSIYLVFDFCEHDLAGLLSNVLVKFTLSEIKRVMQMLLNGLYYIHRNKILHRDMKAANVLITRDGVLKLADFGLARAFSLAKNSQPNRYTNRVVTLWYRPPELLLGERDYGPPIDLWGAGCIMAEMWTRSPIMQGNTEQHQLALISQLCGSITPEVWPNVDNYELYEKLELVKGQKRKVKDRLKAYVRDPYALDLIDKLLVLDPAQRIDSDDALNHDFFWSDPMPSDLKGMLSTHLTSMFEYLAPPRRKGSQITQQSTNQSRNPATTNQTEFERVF

Structure (SMILES) | IC50 (CDK9/cyclin T1) [µM] | other results
CCCP(=O)(OCC)c1ccc(Nc2cc(-c3cccc(N)c3)ncn2)cc1 (stereo unspecified) | > 10 | –
CCOP(=O)(CC)Cc1cc(Nc2cc(-c3cccc([N+](=O)[O-])c3)ncn2)ccc1C (stereo unspecified) | 7.02 | –
COc1ccccc1-c1cc(Nc2ccc(P(=O)(O)O)cc2)ncn1 | 0.58 | –
CCCP(=O)(Cc1ccc(Nc2cc(-c3cccc(N)c3)ncn2)cc1)OCC (stereo unspecified) | 7.47 | –
CCCP(=O)(Cc1cccc(Nc2cc(-c3ccccc3OC(C)C)ncn2)c1)OCC (stereo unspecified) | 0.21 | –
CCOP(=O)(CC)Cc1cccc(Nc2cc(-c3ccccc3OCc3ccccc3)ncn2)c1 (stereo unspecified) | 0.212 | Host cell viability relative to infected untreated cells [1]: 135%; viability at 168 h, 2.5 µM [2]: 94%; viability at 168 h, 1.25 µM [3]: 98%
CCOP(=O)(Cc1cccc(Nc2cc(-c3cccc([N+](=O)[O-])c3)ncn2)c1)c1ccccc1 (stereo unspecified) | > 10 | –
CCOP(=O)(Cc1cc(Nc2cc(-c3ccccc3OC)ncn2)ccc1C)OCC | 5.22 | –
CCOP(=O)(Oc1cc(Nc2cc(-c3ccccc3OC)ncn2)ccc1C)c1ccccc1 (stereo unspecified) | 4.14 | inhibition [4]: 8%; inhibition [5]: 19%
CCCP(=O)(Cc1cccc(Nc2cc(-c3ccc(OC)cc3)ncn2)c1)OCC (stereo unspecified) | 5.41 | –
CCOP(=O)(OCC)c1cccc(Nc2cc(-c3cccc([N+](=O)[O-])c3)ncn2)c1 | > 10 | –
O=[N+]([O-])c1cccc(-c2cc(Nc3ccc(CP(=O)(O)O)cc3)ncn2)c1 | 2.1 | –
CCOP(=O)(CC)c1ccc(Nc2cc(-c3ccccc3OC)ncn2)cc1 (stereo unspecified) | 0.418 | –
CCOP(=O)(Cc1cccc(Nc2cc(-c3ccccc3OC)ncn2)c1)c1ccccc1 (stereo unspecified) | 0.517 | –
CCCP(=O)(Cc1cccc(Nc2cc(-c3cccc([N+](=O)[O-])c3)ncn2)c1)OCC (stereo unspecified) | 8.06 | –
CCCP(=O)(Cc1cccc(Nc2cc(-c3cccc(OC)c3)ncn2)c1)OCC (stereo unspecified) | 6.94 | –
CCOP(=O)(OCC)c1ccc(Nc2cc(-c3cccc(N)c3)ncn2)cc1 | > 10 | inhibition [4]: 18%; inhibition [5]: 35%
CCOP(=O)(CC)Cc1cc(Nc2cc(-c3cccc(N)c3)ncn2)ccc1C (stereo unspecified) | 0.346 | –
CCOP(=O)(c1ccccc1)c1ccc(Nc2cc(-c3cccc(N)c3)ncn2)cc1 (stereo unspecified) | 6.5 | –
CCCP(=O)(Cc1cccc(Nc2cc(-c3ccccc3OCc3ccccc3)ncn2)c1)OCC (stereo unspecified) | 0.143 | Host cell viability relative to infected untreated cells [1]: 148%; viability at 168 h, 2.5 µM [2]: 93%; viability at 168 h, 1.25 µM [3]: 86%
CCOP(=O)(Cc1cccc(Nc2cc(-c3cccc(N)c3)ncn2)c1)c1ccccc1 (stereo unspecified) | 1.02 | –
CCOP(=O)(Cc1ccc(Nc2cc(-c3ccccc3OC)ncn2)cc1)OCC | 0.49 | inhibition [4]: 77%; inhibition [5]: 51%

Structure (SMILES) | IC50 (CDK9/cyclin T1) [µM] | other results
CCOP(=O)(Oc1cccc(Nc2cc(-c3cccc(N)c3)ncn2)c1)c1ccccc1 (stereo unspecified) | 5.33 | –
CCCP(=O)(Cc1cccc(Nc2cc(-c3cccc(N)c3)ncn2)c1)OCC (stereo unspecified) | 0.682 | –
CCCP(=O)(Cc1cccc(Nc2cc(-c3cccc(OC)c3OC)ncn2)c1)OCC (stereo unspecified) | 2.39 | –
CCOP(=O)(OCC)c1cccc(Nc2cc(-c3ccccc3OC)ncn2)c1 | 1.04 | –
CCOP(=O)(CC)c1ccc(Nc2cc(-c3cccc([N+](=O)[O-])c3)ncn2)cc1 (stereo unspecified) | > 10 | –
CCCP(=O)(OCC)c1ccc(Nc2cc(-c3cccc([N+](=O)[O-])c3)ncn2)cc1 (stereo unspecified) | > 10 | –
CCOP(=O)(CC)c1cccc(Nc2cc(-c3ccccc3OC)ncn2)c1 (stereo unspecified) | 0.842 | –
CN1CC[C@H](c2c(O)cc(O)c3c(=O)cc(-c4ccccc4Cl)oc23)[C@H](O)C1 | – | inhibition [4]: 99%; inhibition [5]: 84%
CCCP(=O)(Cc1ccc(Nc2cc(-c3ccccc3OC)ncn2)cc1)OCC (stereo unspecified) | 0.652 | –
CCOP(=O)(OCC)C(O)c1ccc(Nc2cc(-c3cccc([N+](=O)[O-])c3)ncn2)cc1 (stereo unspecified) | 4.58 | –
CCOP(=O)(Cc1cccc(Nc2cc(-c3ccccc3OC)ncn2)c1)OCC | 0.333 | viability at 168 h, 2.5 µM [2]: 100%; viability at 168 h, 1.25 µM [3]: 91%
CCOP(=O)(Oc1cccc(Nc2cc(-c3cccc([N+](=O)[O-])c3)ncn2)c1)c1ccccc1 (stereo unspecified) | > 10 | –
CCOP(=O)(CC)Cc1cccc(Nc2cc(-c3cccc([N+](=O)[O-])c3)ncn2)c1 (stereo unspecified) | 6.43 | –
CCOP(=O)(Cc1ccc(Nc2cc(-c3cccc(N)c3)ncn2)cc1)OCC | 3.11 | inhibition [4]: 14%; inhibition [5]: 30%
CCOP(=O)(OCC)C(O)c1ccc(Nc2cc(-c3ccccc3OC)ncn2)cc1 (stereo unspecified) | 0.51 | inhibition [4]: 94%; inhibition [5]: 68%
CCOP(=O)(CC)Cc1ccc(Nc2cc(-c3cccc(N)c3)ncn2)cc1 (stereo unspecified) | 7.53 | –
CCOP(=O)(OCC)c1ccc(Nc2cc(-c3ccccc3OC)ncn2)cc1 | 1.02 | inhibition [4]: 69%; inhibition [5]: 22%
CCOP(=O)(Oc1cccc(Nc2cc(-c3ccccc3OC)ncn2)c1)c1ccccc1 (stereo unspecified) | 3.1 | –
O=[N+]([O-])c1cccc(-c2cc(Nc3cccc(P(=O)(O)O)c3)ncn2)c1 | 4.1 | –
CCCP(=O)(Cc1cccc(Nc2cc(-c3cccc(OCc4ccccc4)c3)ncn2)c1)OCC (stereo unspecified) | > 10 | –
CCOP(=O)(c1ccccc1)c1ccc(Nc2cc(-c3ccccc3OC)ncn2)cc1 (stereo unspecified) | 0.523 | –
CCOP(=O)(CC)Cc1ccc(Nc2cc(-c3cccc([N+](=O)[O-])c3)ncn2)cc1 (stereo unspecified) | 7.77 | –

Structure (SMILES) | IC50 (CDK9/cyclin T1) [µM] | other results
CCCP(=O)(Cc1cccc(Nc2cc(-c3ccccc3CC)ncn2)c1)OCC (stereo unspecified) | > 10 | –
CCOP(=O)(Cc1ccc(Nc2cc(-c3cccc([N+](=O)[O-])c3)ncn2)cc1)OCC | > 10 | –
CCOP(=O)(OCC)C(O)c1cccc(Nc2cc(-c3cccc(N)c3)ncn2)c1 (stereo unspecified) | 1.4 | –
CCOP(=O)(Oc1ccc(Nc2cc(-c3ccccc3OC)ncn2)cc1)c1ccccc1 (stereo unspecified) | 2.84 | –
CCOP(=O)(CC)Cc1ccc(Nc2cc(-c3ccccc3OC)ncn2)cc1 (stereo unspecified) | 0.743 | –
CCCP(=O)(Cc1cccc(Nc2cc(-c3ccc(F)cc3OC)ncn2)c1)OCC (stereo unspecified) | 0.186 | –
CCOP(=O)(Cc1cccc(Nc2cc(-c3cccc([N+](=O)[O-])c3)ncn2)c1)OCC | 9.87 | –
CCOP(=O)(CC)c1cccc(Nc2cc(-c3cccc(N)c3)ncn2)c1 (stereo unspecified) | 9.8 | –
CCOP(=O)(c1ccccc1)c1ccc(Nc2cc(-c3cccc([N+](=O)[O-])c3)ncn2)cc1 (stereo unspecified) | > 10 | –
CCOP(=O)(CC)c1cccc(Nc2cc(-c3cccc([N+](=O)[O-])c3)ncn2)c1 (stereo unspecified) | > 10 | –
CCOP(=O)(OCC)c1ccc(Nc2cc(-c3cccc([N+](=O)[O-])c3)ncn2)cc1 | > 10 | –
CCOP(=O)(OCC)C(O)c1cccc(Nc2cc(-c3cccc([N+](=O)[O-])c3)ncn2)c1 (stereo unspecified) | > 10 | –
CCOP(=O)(Nc1cc(Nc2cc(-c3ccccc3OC)ncn2)ccc1C)c1ccccc1 (stereo unspecified) | 5.24 | inhibition [4]: 19%; inhibition [5]: 18%
CCCP(=O)(OCC)c1ccc(Nc2cc(-c3ccccc3OC)ncn2)cc1 (stereo unspecified) | 1.15 | –
Nc1cccc(-c2cc(Nc3ccc(P(=O)(O)O)cc3)ncn2)c1 | 3.32 | inhibition [4]: 98%; inhibition [5]: 67%
CCOP(=O)(CC)c1ccc(Nc2cc(-c3cccc(N)c3)ncn2)cc1 (stereo unspecified) | > 10 | –
CCCP(=O)(Cc1ccc(Nc2cc(-c3cccc([N+](=O)[O-])c3)ncn2)cc1)OCC (stereo unspecified) | 5.53 | –
Nc1cccc(-c2cc(Nc3ccc(CP(=O)(O)O)cc3)ncn2)c1 | 1.13 | –
CCOP(=O)(Cc1cccc(Nc2cc(-c3cccc(N)c3)ncn2)c1)OCC | 0.332 | Host cell viability relative to infected untreated cells [1]: 96%
CCCP(=O)(Cc1cccc(Nc2cc(-c3ccccc3Oc3ccccc3)ncn2)c1)OCC (stereo unspecified) | 0.601 | –
CCOP(=O)(CC)Cc1cc(Nc2cc(-c3ccccc3OC)ncn2)ccc1C (stereo unspecified) | 0.366 | –
